Compound activity deposited in PubChem by Johns Hopkins Ion Channel Center.
Shown are actives, neighbours in structure and some others; about 3.7% of the full set was active somewhere.
hERG rescue – compounds protecting human hERG from proarrhythmic drug block. Q12809. CHO-hERG, FluxOR thallium flux, dofetilide IC70 present. activation (rescue from dofetilide block), less the hit threshold, % at 10 µM. actives 0.51% (n = 310,000). AID 1511;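 active means activation above the mean of controls blocked by dofetilide plus 5 SD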;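 further: thallium influx through hERG after potassium depolarization seen as dye fluorescence rise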
KCNQ1 inh – inhibitors of human KCNQ1 potassium channel | CHO-K1 KCNQ1, FluxOR thallium flux fluorescence; active compounds read high | actives 1.3% (n = 310,000) | P51787 | B-score at 10 µM;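 active means compounds whose thallium flux B-score, printed positive for inhibition, exceeds three library SD while starting fluorescence stays within three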;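 further: channel opened by potassium depolarization with thallium stimulus after 20 min compound exposure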
Target sequence (P51787 whole entry, looked up): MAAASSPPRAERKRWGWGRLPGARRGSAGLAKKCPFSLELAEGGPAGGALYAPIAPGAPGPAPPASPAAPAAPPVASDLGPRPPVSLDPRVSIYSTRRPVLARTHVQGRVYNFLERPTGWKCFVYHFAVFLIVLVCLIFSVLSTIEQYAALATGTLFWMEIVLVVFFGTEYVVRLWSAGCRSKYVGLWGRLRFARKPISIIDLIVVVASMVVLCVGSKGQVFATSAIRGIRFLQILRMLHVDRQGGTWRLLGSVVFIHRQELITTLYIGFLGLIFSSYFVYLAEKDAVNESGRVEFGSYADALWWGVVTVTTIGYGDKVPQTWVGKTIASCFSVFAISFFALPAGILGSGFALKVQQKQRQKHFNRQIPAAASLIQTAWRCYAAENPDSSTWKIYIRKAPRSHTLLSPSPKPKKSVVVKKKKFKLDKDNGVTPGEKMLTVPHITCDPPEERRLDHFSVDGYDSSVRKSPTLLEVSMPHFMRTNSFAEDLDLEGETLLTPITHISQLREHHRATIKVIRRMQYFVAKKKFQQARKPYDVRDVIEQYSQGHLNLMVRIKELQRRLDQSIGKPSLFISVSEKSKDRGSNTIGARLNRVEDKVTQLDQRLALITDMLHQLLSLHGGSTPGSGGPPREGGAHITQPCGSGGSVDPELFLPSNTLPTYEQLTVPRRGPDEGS
KCNQ1 pot – potentiates or activates the human KCNQ1 potassium channel; actives 0.35% (n = 310,000); CHO-K1 KCNQ1, thallium flux FluxOR fluorescence; active compounds read high; AID 2648; B-score at 10 µM;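 active means fluorescence ratio B-score, a plate-corrected score, at least three library SD, with initial intensity B-score within 5 SD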
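assay system = CHO-K1 cells stably expressing KCNQ1 | medium = assay buffer, equal DMSO in all wells | timing = 37 °C overnight plating, 90-min dark dye load, 20-min compound pretreatment | measured by = kinetic FluxOR thallium fluorescence, 10-s 1-Hz baseline, 110-s post-stimulus read | measure = fluorescence change relative to baseline, converted to B score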
KCNK3 block – human KCNK3 channel inhibition, primary screen; O14649; CHO-KCNK3 thallium flux, FluxOR fluorescence; active compounds read low; B-score at 10 µM; actives 0.84% (n = 340,000);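 active means B-score under library mean minus 4 SD, starting fluorescence ratio at most library mean plus 5 SD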;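 further: more negative B-score means stronger inhibition of thallium flux through KCNK3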
Kir21 block – blocks the mouse Kir2.1 inward-rectifier potassium channel. P35561. HEK293-Kir2.1, FluxOR thallium flux fluorescence; active compounds read low. B-score at 10 µM. actives 0.85% (n = 310,000). AID 1672;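 active means fluorescence ratio B-score at or below minus 3 SD of library scores, with starting-brightness B-score within 2 SD, cut at about -4.2 in these data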;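 further: channel flux triggered by added potassium and thallium sulfate stimulus; B-score of peak minus minimum fluorescence over baseline after thallium stimulus; more negative B-score means stronger Kir2.1 block with less thallium influx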
KCNK9 block – inhibitors of human KCNK9 two-pore domain potassium channel; HEK293 KCNK9, FluxOR thallium flux fluorescence; active compounds read low; B-score at 10 µM; actives 1.2% (n = 310,000); AID 488922; Q9NPC2;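 active means ratio B-score over 3 SD below the library mean, with starting fluorescence within 5 SD of its mean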;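 further: negative B-score means less thallium flux so channel inhibition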
KCNK9 inh conf – human KCNK9 inhibitor confirmation; AID 492992; shares compounds with KCNK9 block; inhibition, % at 10 µM; actives 43% (n = 4,900); HEK293 KCNK9 cells, FluxOR thallium flux fluorescence;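 active means thallium signal inhibited by more than 5 SD of the compound-free buffer control wells, on both duplicate plates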;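 further: 0% = assay buffer control wells without compound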
Kir21 sel – mouse Kir2.1 off-target activity of KCNK9 modulators. actives 4% (n = 4,900). Kir2.1 cells, FluxOR thallium flux fluorescence. inhibition, % at 10 µM. shares compounds with KCNK9 block;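 active means thallium signal drop more than 5 SD beyond the mean of the no-compound control wells, seen in both duplicate plates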;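 further: signal is fluorescence rise after thallium addition divided by baseline fluorescence; plate controls were assay buffer only for no effect and full block by chlorpromazine control for full effect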
KCNK9 uninduced – non-induced cell nonspecific activity of KCNK9 modulators; shares compounds with KCNK9 block; non-induced KCNK9-HEK293, FluxOR thallium flux; inhibition, % at 10 µM; actives 40% (n = 4,900);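 active means thallium signal drop beyond 5 SD of the untreated control mean, on both duplicate plates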;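 further: plate controls were buffer only IC0 wells for no effect and SID17386958 at its maximal inhibitory level for full effect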
KCNK3 inh conf – human KCNK3 channel inhibition, confirmation assay | shares compounds with KCNK3 block | CHO-KCNK3 thallium flux, FluxOR fluorescence; 0% buffer, 100% carvedilol maximal block | ratio percent of control, % at 10 µM | actives 99% (n = 2,400) | AID 651638;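 active means ratio percent of control, averaged over triplicates, above buffer control mean plus 5 SD, cut at about 64% in these data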;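 further: ratio is the fluorescence rise from min to max over baseline after thallium stimulus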
KCNK3 noninduced – activity in cells without induced KCNK3 expression; shares compounds with KCNK3 block; non-induced KCNK3 parental cells, FluxOR thallium flux; active compounds read low; thallium flux ratio (lower = more inhibition) at 10 µM; actives 40% (n = 2,400); AID 651747;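 active means thallium flux ratio, averaged over three wells, more than 5 SD below the buffer control mean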;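 further: host cells are CHO cells without KCNK3 induction; ratio is peak minus trough fluorescence over baseline then normalized to buffer controls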
Numbers without * were called inactive; i = inactive; nt = no result shown.

SMILES | hERG rescue | KCNQ1 inh | KCNQ1 pot | KCNK3 block | Kir21 block | KCNK9 block | KCNK9 inh conf | Kir21 sel | KCNK9 uninduced | KCNK3 inh conf | KCNK3 noninduced
Cc1ccc(NC(=O)CCNC(=O)c2ccco2)cc1Cl | -3 | i | i | i | -1.4 | i | nt | nt | nt | nt | nt
CC(Oc1ccc(Cl)cc1)c1ccnn1S(=O)(=O)c1ccccc1 (stereo not given) | -8 | i | i | -9.9* | -2.8 | -11* | 37%* | 52%* | 60%* | 100* | 0.14*
Cc1ccc(NC(=O)c2sc3ccccc3c2Cl)nc1 | -6 | i | i | i | 0.05 | -15* | 56%* | i | 30%* | 87* | i
c1ccc(C2CCCN(Cc3nc(CC4CC4)no3)CC2)cc1 (stereo not given) | -12 | i | i | i | 1.9 | i | i | i | i | nt | nt
Cc1noc(C)c1COc1ccccc1C(=O)NCCc1ccc(Cl)cc1 | -15 | i | i | -9.4* | -5 | -20* | 63%* | i | 35%* | 81* | i
COC(=O)C1=C(C)N=C2SC(C#N)=C(N)N2C1c1ccc(OCc2ccccc2)cc1 (stereo not given) | -6 | i | i | -9.9* | -2.4 | -17* | 74%* | i | 52%* | 97* | 0.15*
O=C(c1ccco1)N1c2ccccc2Sc2ccccc21 | -9 | i | i | -9.2* | -2.7 | -9.4* | 31%* | i | 30%* | 116* | i
CCN(CC)C(=O)COc1ccc(-c2ccccc2)cc1 | -3 | i | i | -10* | 0.45 | -9.8* | 41%* | i | i | 84* | i
COc1cc2c(cc1OC)CN(C(=O)c1oc3ccccc3c1C)CC2 | -6 | i | i | -10* | -0.51 | -9.9* | 34%* | i | 33%* | 100* | i
CCN1CC2=C(OC(N)=C(C#N)C2c2cccs2)/C(=C\c2cccs2)C1 (stereo not given) | -8 | i | i | i | -0.47 | -8.7* | 28%* | i | 26%* | 130* | 0.12*
CCCCN(CCCC)CC(O)COc1ccccc1C(=O)Nc1ccccc1 (stereo not given) | -10 | i | i | -10* | -0.96 | -11* | 50%* | i | 40%* | 112* | i
CCOc1ccc(CN(C)Cc2cc(=O)oc3c(C)c(C)ccc23)cc1OC | nt | nt | nt | i | nt | nt | nt | nt | nt | nt | nt
CCN1C(=O)C2(Nc3ccccc3-c3nc4ccccc4n32)c2cc(OC)ccc21 (stereo not given) | -13 | i | i | i | -1.2 | -15* | 58%* | i | 24%* | nt | nt
Cc1cc(C)cc(SCc2noc(C(=O)NCC3CC3)c2C(=O)NCC2CC2)c1 | -6 | i | i | nt | -0.88 | i | i | i | i | nt | nt
N#C/C(=C/c1ccc(N2CCCCC2)o1)c1cccc(F)c1 | -26 | i | i | -14* | -2.2 | -10* | 78%* | i | 72%* | 170* | 0.079*
N#C/C(=C/c1ccc(Sc2nc3ccccc3[nH]2)o1)c1cccc(F)c1 | -15 | 13* | i | -9.8* | 0.68 | i | i | i | i | 122* | i
C(=N\N1CCN(Cc2cccc3ccccc23)CC1)/c1ccco1 | -12 | i | i | i | 1.5 | i | i | i | i | nt | nt
COc1ccc(OC)c(CCNC(=O)c2cccc(NC(=O)C3=C(C)OCCS3)c2)c1 | -22 | i | i | -11* | 0.46 | -8.2* | 38%* | i | i | 97* | i
Cc1ccc(NC(=O)Cn2c(=O)n(Cc3ccco3)c(=O)c3ccccc32)c(C)c1 | -5 | i | i | i | -1 | i | nt | nt | nt | nt | nt
CCOC(=O)C1(CC2CC2)CCN(Cc2ccc3cccc(F)c3n2)CC1 | -6 | i | i | i | -3.2 | i | i | i | i | nt | nt
COc1ccc(OC)c(NC(=O)CN(Cc2ccc(F)cc2)C2CCCCC2)c1 | -19 | i | i | -8.8* | 1 | -14* | 69%* | i | 48%* | 56* | 0.12*
O=C(O)c1ccc(N/N=C/c2ccc(-c3ccc(Cl)cc3Cl)o2)cc1 | -10 | i | i | i | 1.3 | i | i | i | i | nt | nt
Cn1c2ccccc2c(=O)c2c(=O)n(-c3ccccc3)c(-c3ccc(C(C)(C)C)cc3)nc21 | -11 | i | i | -8.9* | 1.2 | -12* | 34%* | i | i | 130* | 0.099*
CC(=O)Nc1ccc(NC(=O)COC(=O)COc2ccc3ccccc3c2)cc1 | nt | nt | nt | i | nt | nt | nt | nt | nt | nt | nt
COc1cccc(-c2cccc(NC(=O)C3CCN(Cc4cccc(C)n4)CC3)c2)c1 | -11 | i | i | i | 0.63 | i | nt | nt | nt | nt | nt
SMILES | hERG rescue | KCNQ1 inh | KCNQ1 pot | KCNK3 block | Kir21 block | KCNK9 block | KCNK9 inh conf | Kir21 sel | KCNK9 uninduced | KCNK3 inh conf | KCNK3 noninduced
COc1cccc(CNC(=O)c2cc3oc4ccccc4c3n2C)c1OC | -6 | i | i | i | 1.1 | i | nt | nt | nt | nt | nt
Cc1nn(CCCC(=O)Nc2cc(Oc3ccccc3)cc([N+](=O)[O-])c2)c(C)c1[N+](=O)[O-] | -6 | i | i | -8.8* | -1.2 | i | nt | nt | nt | 124* | 0.14*
Cc1onc(-c2ccccc2Cl)c1C(=O)NC(=S)NCc1cccnc1 | -12 | i | i | i | -0.92 | i | i | i | i | nt | nt
Cc1ccc(-c2ccc(C(=O)Nc3ccccc3)o2)c2ccccc12 | -17 | 6* | i | i | 0.9 | i | i | i | i | nt | nt
Cc1ccc(COc2ccccc2-c2cc(C(=O)N/N=C/c3cccnc3)[nH]n2)cc1 | -15 | i | i | -12* | -1.7 | -19* | 64%* | i | 26%* | 118* | i
Cc1ccc(C)c(C(=O)OCC(=O)N(C)c2ccccc2)c1 | -6 | i | i | i | -1.2 | i | i | i | i | nt | nt
Cc1ccc(C(=O)COC(=O)C(C)N2C(=O)C3C4CCC(C4)C3C2=O)cc1C (stereo not given) | -19 | i | i | i | -1.4 | i | nt | nt | nt | nt | nt
Cc1ccc(C(=O)Nc2nnc(NC(=S)Nc3ccccc3)s2)cc1 | -12 | i | i | i | -1.2 | i | i | i | i | nt | nt
COc1ccc(NC2c3ccccc3C(=O)N2c2ccccn2)cc1Cl (stereo not given) | -8 | i | i | -11* | 1.8 | -7.5* | nt | nt | nt | 112* | i
CCOc1ccc(N2C(=O)CC(Sc3nc4ccc(OCC)cc4s3)C2=O)cc1 (stereo not given) | -9 | i | i | i | -0.47 | i | nt | nt | nt | nt | nt
